Assay outcomes: PubChem, Johns Hopkins Ion Channel Center
MrgX1 antagonist – blocks BAM8-22 activation of human MrgX1 receptor; Q96LB2; MRGX1-HEK293 calcium flux, Fluo-4, BAM8-22 antagonism; active compounds read low; B-score at 10 µM; actives 1.3% (n = 310,000);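 active means calcium-response B-score plate-corrected more than 3 library SD below zero, starting fluorescence within 5 deviations, no agonist response on first addition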;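 further: peak minus trough fluorescence over baseline after final BAM8-22 challenge near maximal dose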
Target sequence (Q96LB2 whole entry, looked up): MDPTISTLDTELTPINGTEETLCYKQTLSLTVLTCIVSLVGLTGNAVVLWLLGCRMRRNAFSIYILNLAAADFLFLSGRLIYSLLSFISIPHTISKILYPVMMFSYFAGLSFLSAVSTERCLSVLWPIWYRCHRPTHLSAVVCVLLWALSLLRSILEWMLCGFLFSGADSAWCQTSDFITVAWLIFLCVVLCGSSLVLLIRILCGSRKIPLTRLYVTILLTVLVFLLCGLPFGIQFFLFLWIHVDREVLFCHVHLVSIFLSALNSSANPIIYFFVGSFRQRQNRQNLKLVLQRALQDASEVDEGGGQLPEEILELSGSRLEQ
MrgX1 PAM – human MrgX1 positive allosteric modulation, primary screen. Q96LB2. MrgX1-HEK293, Fluo-4 calcium flux, FDSS; active compounds read high. B-score at 10 µM. actives 0.63% (n = 310,000). AID 588675;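 active means plate-corrected calcium response at least 3 library SD above typical, normal starting fluorescence, not activating the receptor alone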;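 further: compound read alongside a low EC10 to EC30 dose of BAM8-22 agonist; peak minus trough fluorescence over baseline measured at the second addition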
RGS4 inh – human RGS4 inhibition; HEK293 M3R/RGS4 inducible, Fluo-4 calcium flux; active compounds read high; triggered by carbachol at its EC20; actives 0.45% (n = 310,000); AID 463165; B-score at 10 µM; P49798;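 active means B-score, a plate-corrected calcium signal, over three deviations above library mean, with baseline fluorescence within five deviations of library mean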;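 further: RGS4 expression induced by doxycycline in cells with stable M3 receptor; B-score is computed from the integrated fluorescence ratio over baseline after carbachol; higher B-score means a larger calcium signal and so more RGS4 inhibition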
Target sequence (P49798 whole entry, looked up): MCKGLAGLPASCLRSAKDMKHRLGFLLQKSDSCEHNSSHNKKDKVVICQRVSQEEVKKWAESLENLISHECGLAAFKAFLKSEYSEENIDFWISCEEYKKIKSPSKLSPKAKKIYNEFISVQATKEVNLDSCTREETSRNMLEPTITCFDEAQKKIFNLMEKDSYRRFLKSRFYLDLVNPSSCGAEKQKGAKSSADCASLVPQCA
MrgX1 ag – activates human MrgX1 receptor signaling; Q96LB2; MrgX1-HEK293 cells, Fluo-4 calcium fluorescence, agonist mode; active compounds read high; B-score at 10 µM; actives 0.44% (n = 310,000); AID 588627;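 active means calcium response B-score plate-corrected fluorescence ratio at least 3 library SD, with starting fluorescence B-score inside 5 SD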
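times = overnight plating, then 30 min 37 °C plus 30 min room-temperature dye loading | assay system = stable human MrgX1 HEK293 cell line | input = fifteen thousand cells per well | signal = kinetic calcium dye fluorescence, Fluo-4 NW | dosing = compound delivered in addition one of three | read-out = B-scored fluorescence response ratio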
RGS4 pot – potentiators or activators of RGS4 | HEK293 M3R/inducible RGS4, carbachol calcium flux Fluo4; active compounds read low | B-score at 10 µM | actives 0.92% (n = 310,000) | AID 463111;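 active means B-score of the integrated calcium signal more than 4 SD below the library mean, with starting fluorescence not abnormally high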;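 further: negative B-score means reduced calcium response which marks RGS4 activation or potentiation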
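Reagent: ECmax carbachol challenge; Test system: M3R-expressing HEK293 line, RGS4 induced by doxycycline; Schedule: overnight RGS4 induction, 30 min dye load 37 °C, 20 min compound RT; Detection: calcium dye Fluo4 fluorescence; Read-out: Agonist-evoked peak-minus-minimum fluorescence over baseline, integrated ratio, B score.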
RGS4 block valid – validation of RGS4 inhibitors; shares compounds with RGS4 inh; HEK293 M3R/RGS4, carbachol calcium Fluo-4 fluorescence; carbachol added at its EC20; 0 = buffer wells, 100 = carbachol control; calcium response, % at 10 µM; actives 65% (n = 1,700);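 active means duplicate-averaged calcium response above the buffer-only control mean plus 5 SD of those controls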;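 further: integrated fluorescence ratio F max minus min over baseline F0; higher response in RGS4-induced cells means RGS4 inhibition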
M3R Ca ctr – counter-screen for RGS4 inhibitors: effect in non-induced cells. shares compounds with RGS4 inh. HEK293 M3R non-induced, carbachol calcium Fluo-4; submaximal (EC20) carbachol stimulus; buffer wells 0%, carbachol control wells 100%. activity (percent), % at 10 µM. actives 20% (n = 1,900). AID 493000; call rule not given here;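 further: RGS4 induction absent so cells express M3R without RGS4; higher means more calcium signal and flags a non-specific hit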
M3R basal Ca ctr – signal in non-induced cells without carbachol, RGS4 inhibitor counter-screen; AID 493001; actives 22% (n = 1,900); HEK293 M3R/RGS4 non-induced, Fluo-4 calcium, no carbachol; normalised: buffer wells 0%, carbachol wells 100%; shares compounds with RGS4 inh; calcium response (agonist-mode artifact), % at 10 µM;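 active means duplicate-averaged calcium rise in uninduced cells above buffer wells' mean plus 5 SD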
Active calls of the source: *. Sampled rows, rich in hits. Any-hit rate of the full collection: about 3.5%.

`O=C(OCCN=C1NS(=O)(=O)c2ccccc21)C1CC(=O)N(c2ccc3ccccc3c2)C1` (stereo unspecified) gave MrgX1 antagonist inactive, MrgX1 PAM inactive, RGS4 inh inactive, MrgX1 ag inactive and RGS4 pot inactive.
`CCc1cc2c(SCC(=O)Nc3cc(C)on3)ncnc2s1` gave MrgX1 antagonist inactive, MrgX1 PAM inactive, RGS4 inh inactive, MrgX1 ag inactive and RGS4 pot inactive.
For Cc1cc(NC(=O)COC(=O)C2CC(=O)N(c3cccc(C)c3C)C2)no1 (stereo unspecified) the results were MrgX1 antagonist inactive, MrgX1 PAM inactive, RGS4 inh inactive, MrgX1 ag inactive and RGS4 pot inactive.
Screening O=Nc1c(-c2ccccc2)cc2ccccn12 returned MrgX1 antagonist inactive, MrgX1 PAM inactive, RGS4 inh inactive, MrgX1 ag inactive and RGS4 pot inactive.
`COc1ccccc1N(C)S(=O)(=O)c1ccc(C(=O)OCC(=O)N(C(C)C)C(C)C)cc1` gave MrgX1 antagonist inactive, MrgX1 PAM inactive, RGS4 inh inactive, MrgX1 ag inactive and RGS4 pot inactive.
For COc1ccc(C(=O)NC2CC2)cc1OC1CCN(Cc2ccccc2F)CC1 the results were MrgX1 antagonist inactive, MrgX1 PAM inactive, RGS4 inh inactive, MrgX1 ag inactive and RGS4 pot inactive.
CCCn1c(/N=C/c2c[nH]c3ccccc23)nc2ccccc21 was read as MrgX1 antagonist inactive, MrgX1 PAM inactive, RGS4 inh 5.1*, MrgX1 ag inactive, RGS4 pot inactive, RGS4 block valid 8.0%*, M3R Ca ctr inactive and M3R basal Ca ctr inactive.
Screening O=C(CN(C(=O)c1csnn1)c1cccc(Cl)c1)NCCc1ccccc1 returned MrgX1 antagonist inactive, MrgX1 PAM inactive, RGS4 inh inactive, MrgX1 ag inactive and RGS4 pot inactive.
COc1ccc(OC)c2c(C)c(C)[nH]c12 was read as MrgX1 antagonist inactive, MrgX1 PAM inactive, RGS4 inh inactive, MrgX1 ag inactive and RGS4 pot inactive.
`O=S(=O)(c1cccc2cccnc12)N1CCCCC1` gave MrgX1 antagonist inactive, MrgX1 PAM inactive, RGS4 inh inactive, MrgX1 ag inactive and RGS4 pot inactive.
c1ccc(OCCOCCN2CCN(C(c3ccccc3)c3ccccc3)CC2)cc1 was read as MrgX1 antagonist inactive, MrgX1 PAM inactive, RGS4 inh inactive, MrgX1 ag inactive and RGS4 pot inactive.
`N/C(=N\OC(=O)CC(c1ccccc1)c1ccccc1)c1cccnc1` gave MrgX1 antagonist inactive, MrgX1 PAM inactive, RGS4 inh inactive, MrgX1 ag inactive and RGS4 pot inactive.
Screening COc1ccccc1/C=C/C=N/n1c(-c2cc(C)[nH]n2)n[nH]c1=S returned MrgX1 antagonist inactive, MrgX1 PAM inactive, RGS4 inh inactive, MrgX1 ag inactive, RGS4 pot inactive, M3R Ca ctr inactive and M3R basal Ca ctr inactive.
For CCN1CCN(S(=O)(=O)c2ccc(Cl)c(C(=O)N(C)Cc3cccc(Cl)c3Cl)c2)CC1 the results were MrgX1 antagonist inactive, MrgX1 PAM inactive, RGS4 inh inactive, MrgX1 ag inactive and RGS4 pot inactive.
`CC[n+]1c(/C=C/Nc2ccccc2)oc2ccccc21` gave MrgX1 antagonist inactive, MrgX1 PAM inactive, RGS4 inh inactive, MrgX1 ag inactive and RGS4 pot inactive.
`CCOC(=O)C(=Cc1ccc(-n2ccnc2)cc1)C(=O)OCC` gave MrgX1 antagonist inactive, MrgX1 PAM inactive, RGS4 inh 13*, MrgX1 ag inactive, RGS4 pot inactive, RGS4 block valid 18%*, M3R Ca ctr inactive and M3R basal Ca ctr inactive.
For CCn1c(=S)sc2c(=O)n(CC(=O)Nc3cc(OC)ccc3OC)c(C)nc21 the results were MrgX1 antagonist inactive, MrgX1 PAM inactive, RGS4 inh inactive, MrgX1 ag inactive and RGS4 pot inactive.
For COc1ccc(Cl)cc1N1C(=O)CC(Sc2ccccc2N)C1=O (stereo unspecified) the results were MrgX1 antagonist inactive, MrgX1 PAM inactive, RGS4 inh inactive, MrgX1 ag inactive and RGS4 pot inactive.
`Cc1cc(C)n2ncc(C(=O)Nc3ccc4c(c3)OCO4)c2n1` gave MrgX1 antagonist inactive, MrgX1 PAM inactive, RGS4 inh inactive, MrgX1 ag inactive and RGS4 pot inactive.
For CN(CCCC(=O)N1CCCC(C(N)=O)C1)S(=O)(=O)c1ccc(F)cc1 (stereo unspecified) the results were MrgX1 antagonist inactive, MrgX1 PAM inactive, RGS4 inh inactive, MrgX1 ag inactive and RGS4 pot inactive.
Screening CCC1(CC)Cc2ccccc2-c2nc(NCCO)[nH]c(=O)c21 returned MrgX1 antagonist inactive, MrgX1 PAM inactive, RGS4 inh 26*, MrgX1 ag inactive, RGS4 pot inactive, RGS4 block valid 101%*, M3R Ca ctr 84%* and M3R basal Ca ctr inactive.
